The source made the active and inactive calls. The rule behind the calls is not given here.
How the values were obtained:
Plasmodium falciparum [1] = assay: Antimalarial activity against drug-resistant Plasmodium falciparum D6 infected in Aotus lemurinus lemurinus monkey; format: functional, organism-based
Plasmodium falciparum [2] = assay: Antimicrobial activity against Plasmodium falciparum W2 at […] in presence of azithromycin; format: functional
Outline: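 In vitro fixed-ratio isobologram using a SYBR green I fluorescence assay. […] IC50s were standardized and FIC50 and ΣFIC50 calculated by the Berenbaum method. Reported as the average ΣFIC across dilutions or the average maximum ΣFIC, from at least 2 experiments.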

Mus musculus [3] = assay: Toxicity in Plasmodium berghei-infected mouse assessed as mortality at split dose of 130 mg/kg/day, po for 7 days; format: organism-based; parameters: route oral; settings: in vivo, 168 h
Plasmodium berghei [4] = assay: Antimalarial activity against Plasmodium berghei infected in mouse assessed as effect on cure rate at 32 mg/kg/day for 3 days; format: functional, organism-based
Outline: (§1)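 Mice were infected ip with 10^6 P. berghei-parasitized erythrocytes. The compound was given orally once daily on days 3, 4 and 5 post-infection in hydroxyethylcellulose-Tween 20 vehicle, alone or together with chloroquine, with 5 mice per dose group. Parasitemia (%) was read on days 3 and 6, and cures were counted as animals cured out of 5.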

Plasmodium falciparum [5] = assay: Antimalarial activity against chloroquine-resistant Plasmodium falciparum FVO infected in Aotus lemurinus leminurus monkey assessed as reduction in parasitemia at 32 mg/kg/day, po for 3 days; format: functional, organism-based
Plasmodium berghei [6] = assay: Antimalarial activity against Plasmodium berghei infected in mouse assessed as parasitemia level at 32 mg/kg/day for 3 days measured on day 3 (reference value: 0.46%); format: functional; outline: as §1
Plasmodium berghei [7] = assay: Antimalarial activity against Plasmodium berghei infected in mouse assessed as parasitemia level at 0.32 mg/kg/day for 3 days measured on day 6 in presence of 4 mg/kg/day chloroquine (reference value: 37%); format: functional
Plasmodium berghei [8] = assay: Antimalarial activity against Plasmodium berghei infected in mouse assessed as parasitemia level at 160 mg/kg/day for 3 days measured on day 3 (reference value: 0.46%); format: functional; outline: as §1
Mus musculus [9] = assay: Toxicity in Plasmodium berghei-infected mouse assessed as mortality at split dose of 40 mg/kg/day, po for 3 days; format: organism-based; parameters: route oral; settings: in vivo, 72 h
[10] = Tmax in ICR mouse at 50 mg/kg/day, sc by LC/MS analysis; format: ADME, organism-based; parameters: route subcutaneous; settings: in vivo
Outline: (§2)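 Male ICR mice, 8 weeks old, got one 50 mg/kg dose either orally or subcutaneously, with three groups of six mice per route. One mouse per group was killed at 15, 30 and 60 min and at 3, 6 and 24 h. Plasma was deproteinized with 2 volumes of acetonitrile and analysed by LC-MS/MS on a C18 column against 0–500 ng/ml standards, with parent and acid metabolite measured in the same sample. Each six-mouse group was treated as one "animal" and fitted to a two-compartment model. AUC was taken by the linear trapezoidal rule extrapolated to infinity, and Cmax and Tmax were read per "animal".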

[11] = Cmax in ICR mouse at 50 mg/kg/day, sc by LC/MS analysis; format: ADME, organism-based; parameters: dose 50 mg/kg/day, route subcutaneous; settings: in vivo; outline: as §2
Plasmodium berghei [12] = assay: Antimalarial activity against Plasmodium berghei infected in mouse assessed as effect on cure rate at 160 mg/kg/day for 3 days measured on day 6 in presence of 2 mg/kg/day chloroquine; format: functional, organism-based; outline: as §1
[13] = Half life in human liver microsome by LC/MS analysis; format: ADME; settings: liver microsomes
Plasmodium berghei [14] = assay: Antimalarial activity against Plasmodium berghei infected in mouse assessed as effect on cure rate at 0.32 mg/kg/day for 3 days measured on day 6 in presence of 4 mg/kg/day chloroquine; format: functional, organism-based
Plasmodium berghei [15] = assay: Antimalarial activity against Plasmodium berghei infected in mouse assessed as parasitemia level at 0.32 mg/kg/day for 3 days measured on day 3 (reference value: 0.46%); format: functional
[16] = AUC in ICR mouse at 50 mg/kg/day, po by LC/MS analysis; format: ADME, organism-based; parameters: route oral; settings: plasma; outline: as §2
Plasmodium falciparum [17] = assay: Antimalarial activity against Plasmodium falciparum infected in mouse RAW264.7 cells; format: functional, organism-based
Plasmodium berghei [18] = assay: Antimalarial activity against Plasmodium berghei infected in mouse assessed as effect on cure rate at single dose of 80 mg/kg/day, po for 3 days; format: functional, organism-based
Outline: (§3)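 Mice were infected ip with 10^6 P. berghei-parasitized erythrocytes. The compound was given in hydroxyethylcellulose-Tween 20 vehicle, 5 mice per group, starting on day 3 post-infection. Regimens were once-daily or split daily oral doses over 3 days, subcutaneous dosing, or dosing over 7 days. Read-outs were posttreatment parasitemia on day 6 as a fraction of controls and the number of mice cured.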

[19] = Half life in mouse liver microsomes by LC/MS analysis; format: ADME, Microsome
Plasmodium berghei [20] = assay: Antimalarial activity against Plasmodium berghei infected in mouse assessed as parasitemia level at 0.32 mg/kg/day for 3 days measured on day 3 in presence of 4 mg/kg/day chloroquine (reference value: 0.46%); format: functional
Mus musculus [21] = assay: Toxicity in Plasmodium berghei-infected mouse assessed as mortality at split dose of 160 mg/kg/day, po for 3 days; format: organism-based; parameters: route oral; settings: in vivo, 72 h
Plasmodium berghei [22] = assay: Antimalarial activity against Plasmodium berghei infected in mouse assessed as parasitemia level at split dose of 320 mg/kg/day, po for 3 days measured on day 6 relative to control; format: functional
Outline: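 Blood-stage P. berghei model: mice inoculated ip with 10^6 parasitized erythrocytes. Oral treatment for 3 days, with the daily dose split, in hydroxyethylcellulose-Tween 20 vehicle. Day-6 parasitemia expressed as a fraction of control parasitemia.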

Plasmodium falciparum [23] = assay: Antimalarial activity against drug-resistant Plasmodium falciparum TM91C235; format: functional, organism-based
Plasmodium berghei [24] = assay: Antimalarial activity against Plasmodium berghei infected in mouse assessed as effect on cure rate at 3.2 mg/kg/day for 3 days; format: functional, organism-based
Plasmodium berghei [25] = assay: Antimalarial activity against Plasmodium berghei infected in mouse assessed as parasitemia level at 52 mg/kg/day for 3 days measured on day 6 in presence of 64 mg/kg/day chloroquine; format: functional; outline: as §1
Mus musculus [26] = assay: Toxicity in Plasmodium berghei-infected mouse assessed as mortality at split dose of 130 mg/kg/day, sc for 3 days measured on day 5; format: organism-based; parameters: route subcutaneous; settings: in vivo, 72 h
Plasmodium berghei [27] = assay: Antimalarial activity against Plasmodium berghei infected in mouse assessed as parasitemia level at single dose of 80 mg/kg/day, po for 3 days measured on day 6 relative to control; format: functional
Outline: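 Mice infected intraperitoneally with 10^6 P. berghei-parasitized erythrocytes. Drug given orally once daily on days 3, 4 and 5 post-infection in hydroxyethylcellulose-Tween 20 vehicle, 5 mice per dose group. Parasitemia measured on day 6 and expressed as a fraction of untreated control parasitemia.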

[28] = Cmax in ICR mouse at 50 mg/kg/day, po by LC/MS analysis; format: ADME, organism-based; parameters: dose 50 mg/kg/day, route oral; settings: in vivo; outline: as §2
Plasmodium berghei [29] = assay: Antimalarial activity against Plasmodium berghei infected in mouse assessed as effect on cure rate at 160 mg/kg/day for 3 days; format: functional, organism-based; outline: as §1
[30] = Selectivity index, ratio of LC50 for mouse RAW264.7 cells to IC50 for Plasmodium falciparum; settings: raw264.7
Plasmodium berghei [31] = assay: Antimalarial activity against Plasmodium berghei infected in mouse assessed as effect on cure rate at split dose of 160 mg/kg/day, po for 3 days; format: functional, organism-based; outline: as §3
Plasmodium berghei [32] = assay: Antimalarial activity against Plasmodium berghei infected in mouse assessed as effect on cure rate at split dose of 320 mg/kg/day, po for 3 days; format: functional, organism-based; outline: as §3
Mus musculus [33] = assay: Toxicity in Plasmodium berghei-infected mouse assessed as mortality at split dose of 640 mg/kg/day, po for 3 days; format: organism-based; parameters: route oral; settings: in vivo, 72 h
Plasmodium falciparum [34] = assay: Antimicrobial activity against Plasmodium falciparum D6 infected in Aotus lemurinus lemurinus monkey at […] in presence of artemisinin; format: functional

With `Nc1cccc(-c2csc(NC(=O)CCCCCCC(=O)NO)n2)c1` the IC50 (Plasmodium falciparum [1]) was 0.8 nM, the “fractional inhibitory concentration index (FICI)” value (Plasmodium falciparum [2]) was 1.5 and the Activity (Mus musculus [3]) was “Non-toxic”. For the same compound, the Activity (Plasmodium berghei [4]) was “inactive”, the inhibition (Plasmodium falciparum [5]) was “Active” and the Activity (Plasmodium berghei [6]) was 0.38%. For the same compound, the Activity (Plasmodium berghei [7]) was 0.024%, the Activity (Plasmodium berghei [8]) was 0.64% and the Activity (Mus musculus [9]) was “Non-toxic”. For the same compound, the Tmax [10] was 1.3 h, the Cmax [11] was 403 ng/mL and the Activity (Plasmodium berghei [12]) was “inactive”. The half-life [13] was over 60 min, the Activity (Plasmodium berghei [14]) was “inactive” and the Activity (Plasmodium berghei [15]) was 0.62%. The AUC [16] was 3690 ng·h/mL, the IC50 (Plasmodium falciparum [17]) was 0.59 nM and the Activity (Plasmodium berghei [18]) was “inactive”. For the same compound, the half-life [19] was 11 min, the Activity (Plasmodium berghei [20]) was 0.72% and the Activity (Mus musculus [21]) was “Non-toxic”. The “fold change (FC)” value (Plasmodium berghei [22]) was 0.004, the IC50 (Plasmodium falciparum [23]) was 1.5 nM and the Activity (Plasmodium berghei [24]) was “inactive”. For the same compound, the Activity (Plasmodium berghei [25]) was 0%, the Activity (Mus musculus [26]) was “Toxic” and the “fold change (FC)” value (Plasmodium berghei [27]) was 0.096. The Cmax [28] was 2500 ng/mL, the Activity (Plasmodium berghei [29]) was “inactive” and the selectivity ratio [30] was 1080. The Activity (Plasmodium berghei [31]) was “inactive”, the Activity (Plasmodium berghei [32]) was “inactive” and the Activity (Mus musculus [33]) was “Non-toxic”. For the same compound, the “fractional inhibitory concentration index (FICI)” value (Plasmodium falciparum [34]) was 2.1.

Source: ChEMBL document CHEMBL1629555, “Antimalarial activity of phenylthiazolyl-bearing hydroxamate-based histone deacetylase inhibitors” (Antimicrob Agents Chemother, 2008)
